Measurements: ChEMBL document CHEMBL1123427, “Synthesis of thyrotropin-releasing hormone analogues. 2. Tripeptides structurally greatly differing from TRH with high central nervous system activity” (1986)
Residues, ends and D or L forms follow the SMILES beside them.

Tests used:
Mus musculus = species: Mus musculus; test: Reduction of hexobarbital induced sleeping time in mice.; type: functional
Rattus norvegicus [1] = test: Ability of 80 mg/kg to inhibit the cataleptic effect of haloperidol in rat; type: functional
Rattus norvegicus [2] = species: Rattus norvegicus; test: Dose that inhibited cataleptic effect of haloperidol in rat by 50%; type: functional
Rattus norvegicus [3] = species: Rattus norvegicus; test: Thyrotropin releasing activity (TSH) was evaluated by measuring the TSH response to the compound by radioimmunoassay in two doses in the rat; type: functional
Procedure, shortened: (§1)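 Rat two-point assay at 1 and 10 μg. TSH response is measured by radioimmunoassay. Compounds are dissolved in physiological saline (5 mL/kg), and controls receive the same volume of saline. n = 10 animals per treatment. Significance is given as p < 0.01 and p < 0.001.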

Rattus norvegicus [4] = species: Rattus norvegicus; test: Thyrotropin releasing activity (TSH) was evaluated by measuring the TSH response to the compound by radioimmunoassay in two doses in the rat; np denotes Slightly significant but not parallel TSH response to the lower and upper dose s used; type: functional, organism-based; procedure, shortened: as §1
Rattus norvegicus [5] = test: Ability of 80 mg/kg to inhibit the cataleptic effect of haloperidol in rat; Potentiating effect; type: functional, organism-based; design: dose 80 mg/kg; settings: at 80 mg/kg
Rattus norvegicus [6] = species: Rattus norvegicus; test: Doses that inhibited cataleptic effect of haloperidol in rat by 50%; type: functional

CC(C)C[C@H](NC(=O)[C@@H]1CCC(=O)O1)C(=O)N1CCC[C@H]1C(N)=O
Sleeping time (Mus musculus): 36.8 min
inhibition in vivo at 80 mg/kg (Rattus norvegicus [1]): 40%

CCC[C@H](NC(=O)[C@@H]1CCCC(=O)N1)C(=O)N1CCC[C@H]1C(N)=O
ED50 (Rattus norvegicus [2]): 10.6 mg/kg
Sleeping time (Mus musculus): 19.7 min
Activity (Rattus norvegicus [3]): 0%

CC(C)C[C@H](NC(=O)[C@@H]1CNC(=O)N1)C(=O)N1CCC[C@H]1C(N)=O
Sleeping time (Mus musculus): 25.8 min
inhibition in vivo at 80 mg/kg (Rattus norvegicus [1]): 40%
Activity (Rattus norvegicus [3]): 0%

CCC[C@H](NC(=O)[C@@H]1CCCC(=O)N1)C(=O)N1CSC[C@H]1C(N)=O
ED50 (Rattus norvegicus [2]): 60.3 mg/kg
Sleeping time (Mus musculus): 23.6 min

CCC[C@H](NC(=O)[C@@H]1CCC(=O)N1)C(=O)N[C@H](CCSC)C(N)=O
Sleeping time (Mus musculus): 46.1 min
inhibition in vivo at 80 mg/kg (Rattus norvegicus [1]): 20%
Activity (Rattus norvegicus [3]): 0%

CCC[C@H](NC(=O)[C@@H]1CCCC(=O)N1)C(=O)N1CSC[C@@H]1C(N)=O
Activity (Rattus norvegicus [4]): Slightly significant but not parallel

CC(=O)N1CCC[C@H]1C(=O)N[C@@H](CC(C)C)C(=O)N1CCC[C@H]1C(N)=O (Ac-Pro-Leu-Pro-NH2)
Sleeping time (Mus musculus): 37.6 min
inhibition in vivo at 80 mg/kg (Rattus norvegicus [1]): 0%

CC(C)C[C@H](NC(=O)[C@@H]1CCCN1)C(=O)N1CCC[C@H]1C(N)=O (H-Pro-Leu-Pro-NH2)
Sleeping time (Mus musculus): 65.6 min
Activity (Rattus norvegicus [4]): Slightly significant but not parallel
inhibition in vivo at 80 mg/kg (Rattus norvegicus [1]): 0%

CC(C)C[C@H](NC(=O)[C@@H]1CCC(=O)N1)C(=O)NCC(N)=O (HELM PEPTIDE1{[Glp].L.G.[am]}$$$$V2.0)
Sleeping time (Mus musculus): 35.8 min
inhibition in vivo at 80 mg/kg (Rattus norvegicus [1]): 0%

CC(C)C[C@H](NC(=O)[C@@H]1CCC(=O)N1)C(=O)N1CCCC[C@H]1C(=O)O (HELM PEPTIDE1{[Glp].L.[O=C(O)[C@@H]1CCCCN1[*:1]]}$$$$V2.0)
Sleeping time (Mus musculus): 33.3 min
Activity (Rattus norvegicus [4]): Slightly significant but not parallel
inhibition in vivo at 80 mg/kg (Rattus norvegicus [1]): 20%

CC(C)C[C@H](NC(=O)[C@@H]1CCC(=O)N1)C(=O)N1CCCC[C@H]1C(N)=O (HELM PEPTIDE1{[Glp].L.[O=C([C@@H]1CCCCN1[*:1])[*:2]].[am]}$$$$V2.0)
ED50 (Rattus norvegicus [2]): 38.5 mg/kg
Sleeping time (Mus musculus): 16.6 min
Activity (Rattus norvegicus [3]): 7.2%

CC(C)C[C@H](NC(=O)[C@@H]1CCC(=O)N1)C(=O)N1CSC[C@H]1C(N)=O (HELM PEPTIDE1{[Glp].L.[O=C([C@@H]1CSCN1[*:1])[*:2]].[am]}$$$$V2.0)
ED50 (Rattus norvegicus [2]): 31.4 mg/kg
Sleeping time (Mus musculus): 17.2 min
Activity (Rattus norvegicus [3]): 0%

CCC[C@H](NC(=O)[C@@H]1CCC(=O)N1)C(=O)N[C@H](C(N)=O)[C@@H](C)CC (HELM PEPTIDE1{[Glp].[Nva].I.[am]}$$$$V2.0)
Sleeping time (Mus musculus): 47.7 min
inhibition (Rattus norvegicus [5]): Potentiating effect
Activity (Rattus norvegicus [3]): 0%

CCC[C@H](NC(=O)[C@@H]1CCC(=O)N1)C(=O)N[C@@H](CC(C)C)C(N)=O (HELM PEPTIDE1{[Glp].[Nva].L.[am]}$$$$V2.0)
Sleeping time (Mus musculus): 43 min
inhibition in vivo at 80 mg/kg (Rattus norvegicus [1]): 20%
Activity (Rattus norvegicus [3]): 0%

CCC[C@H](NC(=O)[C@@H]1CCC(=O)N1)C(=O)N1CSC[C@H]1C(N)=O (HELM PEPTIDE1{[Glp].[Nva].[O=C([C@@H]1CSCN1[*:1])[*:2]].[am]}$$$$V2.0)
ED50 (Rattus norvegicus [2]): 56 mg/kg
Sleeping time (Mus musculus): 26.4 min
Activity (Rattus norvegicus [3]): 0%

CC(C)C[C@H](NC(=O)[C@@H]1CSCN1)C(=O)N1CCC[C@H]1C(N)=O (HELM PEPTIDE1{[O=C([C@@H]1CSCN1)[*:2]].L.P.[am]}$$$$V2.0)
Sleeping time (Mus musculus): 35 min
inhibition in vivo at 80 mg/kg (Rattus norvegicus [1]): 0%
Activity (Rattus norvegicus [3]): 0%

CC(C)C[C@H](NC(=O)[C@@H]1CCCC(=O)N1)C(=O)N1CCC[C@H]1C(N)=O [POSATIRELIN]
ED50 (Rattus norvegicus [6]): 23.5 mg/kg
Sleeping time (Mus musculus): 16.4 min
Activity (Rattus norvegicus [3]): 2.7%

NC(=O)[C@@H]1CCCN1C(=O)[C@H](Cc1c[nH]cn1)NC(=O)[C@@H]1CCC(=O)N1 [PROTIRELIN]
Sleeping time (Mus musculus): 24.8 min
inhibition in vivo at 80 mg/kg (Rattus norvegicus [1]): 40%
Activity (Rattus norvegicus [3]): 100%
